# Assay results pooled from the literature.
# Compare with care: the assays were run in different laboratories.
# Target: Mitogen-activated protein kinase kinase kinase 12 (MAP3K12, Homo sapiens, UniProt Q12852)
# One construct used (Q12852 1-859): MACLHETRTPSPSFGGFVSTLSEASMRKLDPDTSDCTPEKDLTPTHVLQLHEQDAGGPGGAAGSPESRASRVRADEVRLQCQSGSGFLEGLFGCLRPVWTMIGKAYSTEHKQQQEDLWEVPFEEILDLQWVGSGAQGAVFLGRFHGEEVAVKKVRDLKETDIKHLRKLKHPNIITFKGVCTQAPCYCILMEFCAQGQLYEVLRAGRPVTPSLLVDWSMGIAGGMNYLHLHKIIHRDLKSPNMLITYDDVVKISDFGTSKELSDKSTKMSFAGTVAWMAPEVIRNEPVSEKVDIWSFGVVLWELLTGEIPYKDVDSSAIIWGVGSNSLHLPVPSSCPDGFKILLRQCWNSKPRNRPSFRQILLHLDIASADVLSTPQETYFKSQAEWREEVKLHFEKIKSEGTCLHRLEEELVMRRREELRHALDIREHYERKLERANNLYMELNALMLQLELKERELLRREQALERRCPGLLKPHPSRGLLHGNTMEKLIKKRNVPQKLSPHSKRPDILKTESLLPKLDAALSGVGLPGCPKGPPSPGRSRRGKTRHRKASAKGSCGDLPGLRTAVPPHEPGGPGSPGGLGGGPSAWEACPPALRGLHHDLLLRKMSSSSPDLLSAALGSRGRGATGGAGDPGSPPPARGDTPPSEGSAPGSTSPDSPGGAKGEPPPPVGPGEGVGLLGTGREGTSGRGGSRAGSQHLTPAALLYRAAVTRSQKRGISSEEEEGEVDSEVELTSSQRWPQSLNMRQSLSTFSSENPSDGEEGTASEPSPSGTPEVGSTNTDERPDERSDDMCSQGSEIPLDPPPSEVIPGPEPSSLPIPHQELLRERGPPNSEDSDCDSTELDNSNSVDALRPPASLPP
SMILES,read-out,mode,method,concentration,measurement,value
COc1ccnn2ncc(-c3ccnc(N(C)C)n3)c12,binding,,,1 µM,remaining binding,97%
O=C(Nc1cnn(-c2csc(C(=O)NC3COC3)c2)c1)Nc1c(F)cccc1Cl,enzyme activity,inhibitor,,5 µM,remaining activity,82.2%
Nc1ncnc2occ(-c3ccc(NC(=O)Nc4cc(C(F)(F)F)ccc4F)cc3)c12,cell-free assay,inhibitor,,20 µM,remaining signal,17%
CC/C(=N\NC(=O)NCc1cccc(O)c1)c1ccc(O)c(C)c1O,enzyme activity,inhibitor,,0.1 µM,inhibition,0.4%
Cc1ccc(C(=O)Nc2ccc(CN3CCN(C)CC3)c(C(F)(F)F)c2)cc1C#Cc1cnc2cccnn12,enzyme activity,inhibitor,,23.5 nM,remaining activity,76%
O=C(Nc1cccnn1)N1CCC(=Cc2cccc(Oc3ccc(C(F)(F)F)cn3)c2)CC1,cell-free assay,,competition with immobilised ligand,1 µM,remaining binding,100%
N[C@@H]1CCN(c2nccc(-c3cnn4ncccc34)n2)C1,binding,,,1 µM,remaining binding,100%
CC(C)(O)[C@H]1CC[C@H](Nc2ccc3ncc(-c4cccc(C(F)(F)F)c4)n3n2)CC1,enzyme activity,inhibitor,,1 µM,remaining activity,73%
COc1ccc2cc(OCC3(C(=O)O)CN(C(=O)c4ccc(F)cc4)C3)ccc2c1,cell-free assay,,competition with immobilised ligand,1 µM,remaining binding,97%
O=C(Nc1cnn(-c2csc(C(=O)NC3COC3)c2)c1)Nc1ccccc1Cl,enzyme activity,inhibitor,,5 µM,remaining activity,96.5%
